Data: ChEMBL document CHEMBL1150692, “Isolation and synthesis of a new bioactive ellagic acid derivative from Combretum yunnanensis” (J Nat Prod, 2003)
In brackets after ≈: the same amount, converted by molar mass.

What was measured:
P388 [1] = assay: Cytotoxicity against mouse P388 cells after 3 days by MTT assay; assay type: functional, cell-based; conditions: P388, 72 h
Outline: (§1)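 Incubated with sample at 37 °C for 3 or 4 days; viable cell number then estimated by MTT colorimetric assay.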

P388 [2] = assay: Cytotoxicity against adriamycin-resistant mouse P388 cells after 3 days by MTT assay; assay type: functional, cell-based; conditions: P388, 72 h; outline: as §1
K562 [3] = assay: Cytotoxicity against human K562 cells after 3 days by MTT assay; assay type: functional, cell-based; conditions: K562, 72 h; outline: as §1
K562 [4] = assay: Cytotoxicity against adriamycin-resistant human K562 cells after 3 days by MTT assay; assay type: functional, cell-based; conditions: K562, 72 h; outline: as §1
B16 = assay: Cytotoxicity against mouse B16 cells after 3 days by MTT assay; assay type: functional, cell-based; conditions: B16, 72 h; outline: as §1
HeLa = assay: Cytotoxicity against human HeLa cells after 3 days by MTT assay; assay type: functional, cell-based; conditions: 72 h; outline: as §1
KB = assay: Cytotoxicity against human KB cells after 3 days by MTT assay; assay type: functional, cell-based; conditions: 72 h; outline: as §1
Protease = Protease (Human immunodeficiency virus 1, UniProt Q9YQ12); assay: Inhibition of HIV1 protease
Mus musculus = assay: Toxicity in mouse at 100 mg/kg, ip; assay type: organism-based; design: dose 100 mg/kg, route intraperitoneal; conditions: in vivo

Protease, sequence (Q9YQ12 whole entry): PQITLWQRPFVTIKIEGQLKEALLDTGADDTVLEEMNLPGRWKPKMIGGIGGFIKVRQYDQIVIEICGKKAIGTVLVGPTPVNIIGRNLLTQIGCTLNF

Row | Compound | IC50 (P388 [1]) [µg/mL] | IC50 (P388 [2]) [µg/mL] | IC50 (K562 [3]) [µg/mL] | IC50 (K562 [4]) [µg/mL] | IC50 (B16) [µg/mL] | IC50 (HeLa) [µg/mL] | IC50 (KB) [µg/mL] | IC50 (Protease) [µM] | Activity (Mus musculus)
1 | CC(=O)O[C@@H]1[C@@H](O)[C@@H](O)[C@H](Oc2cc3c(=O)oc4c(O)c(O)cc5c(=O)oc(c2O)c3c45)O[C@H]1C | 52 (≈ 106 µM) | 19 (≈ 38.7 µM) | 80 (≈ 163 µM) | 56 (≈ 114 µM) | 52 (≈ 106 µM) | 76 (≈ 155 µM) | 61 (≈ 124 µM) | 22.4 | Non-toxic
2 | C[C@@H]1O[C@@H](Oc2cc3c(=O)oc4c(O)c(O)cc5c(=O)oc(c2O)c3c45)[C@H](O)[C@H](O)[C@H]1O [ESCHWEILENOL C] | 62 (≈ 138 µM) | 53 (≈ 118 µM) | 82 (≈ 183 µM) | 67 (≈ 149 µM) | 88 (≈ 196 µM) | 86.5 (≈ 193 µM) | 98 (≈ 219 µM) | 10.7 | –
